Results pooled from the literature.
Compare with care: the assays were run in different laboratories. Values after ≈ are worked out from the molar mass of the structure shown.

Structure (SMILES) | tested on | test | test system | setting | endpoint | result
CC(=O)OC[C@H]1O[C@@H](n2cnc(N)nc2=O)[C@H](OC(C)=O)[C@@H]1OC(C)=O | OCI-Ly1 | cell growth or viability, ATP luminescence |  | 1 µM, 5 days | viability | 153%
C=C[C@]1(C)C[C@@H](OC(=O)CS[C@@H]2C[C@H]3CC[C@@H](C2)N3C)[C@]2(C)[C@H](C)CC[C@]3(CCC(=O)[C@H]32)[C@@H](C)[C@@H]1O | Staphylococcus epidermidis | microbial growth |  | clinical isolate | MIC50 | 0.0312 µg/mL (≈ 0.0604 µM)
CCCCCCCCCCCCCCCCCCOCC(COP(=O)([O-])OCC[N+](C)(C)C)OC (stereo not shown) | HOP-92 | cell growth or viability, SRB |  | 10 µM | inhibition | 40.1%
O=C(NCCN1CCCCC1)c1ccc(-c2nc3ccc4[nH]ncc4c3c3c2CCCC3)cc1 | K562 | cell growth or viability, resazurin |  | 72 h | GI50 | 7.5 µM
O=C(Nc1cccc(Br)c1)c1cccc(S(=O)(=O)N2CCCCCC2)c1 | OCI-Ly1 | cell growth or viability, ATP luminescence |  | 0.1 µM, 5 days | viability | 178%
CN1CCN(C(=O)c2ccc(-c3nc4ccc5[nH]ncc5c4c4c3CCCC4)cc2)CC1 | K562 | cell growth or viability, resazurin |  | 72 h | GI50 | > 10 µM
Cc1ccc2[nH]nc(-c3nnc(Nc4ccc(Cl)cc4)s3)c2c1 | Staphylococcus epidermidis | microbial growth | ATCC12228 |  | MIC | 133 µg/mL (≈ 389 µM)
CN[C@H](CC(C)C)C(=O)N[C@H]1C(=O)N[C@@H](CC(N)=O)C(=O)N[C@H]2C(=O)N[C@H]3C(=O)N[C@H](C(=O)N[C@H](C(=O)O)c4cc(O)cc(O)c4-c4cc3ccc4O)[C@H](O)c3ccc(c(Cl)c3)Oc3cc2cc(c3O[C@@H]2O[C@H](CO)[C@@H](O)[C@H](O)[C@H]2O[C@H]2C[C@](C)(N)[C@H](O)[C@H](C)O2)Oc2ccc(cc2Cl)[C@H]1O | Staphylococcus epidermidis | microbial growth |  | clinical isolate | MIC50 | 0.5 µg/mL (≈ 0.345 µM)
CCCCCCCCCCCCCCCCCCOc1cccc(CC(=O)OCC[N+]2(C)CCOCC2)c1 | HOP-62 | cell growth or viability, SRB |  | 10 µM | inhibition | 9.38%
CN(C)CCNC(=O)c1ccc(-c2nc3ccc4[nH]ncc4c3c3c2CCCCC3)cc1 | K562 | cell growth or viability, resazurin |  | 72 h | GI50 | 1.5 µM
CCCCCCCCCCCCCCCCCCOc1ccccc1CC(=O)OCC[N+](C)(C)C | HOP-92 | cell growth or viability, SRB |  | 10 µM | inhibition | 114%
O=C(NC1CCCCC1)c1ccc(-c2nc3ccc4[nH]ncc4c3c3c2CCCC3)cc1 | K562 | cell growth or viability, resazurin |  | 72 h | GI50 | > 10 µM
O=C(/C=C/c1cccc(C(=O)NO)c1)NO | OCI-Ly1 | cell growth or viability, ATP luminescence |  | 1 µM, 5 days | viability | 72.5%
CCCCCCCCCCCCCCCCCCOc1ccccc1CC(=O)OCCC[N+](C)(C)C | HOP-92 | cell growth or viability, SRB |  | 10 µM | inhibition | 60.4%
CC1(C)S[C@@H]2[C@H](NC(=O)[C@H](N)c3ccccc3)C(=O)N2[C@H]1C(=O)O | Staphylococcus epidermidis | microbial growth | MRSE | clinical isolate | MIC90 | > 128 µg/mL
O=C(CCCCCCC(=O)Nc1ccccc1)NO | OCI-Ly1 | cell growth or viability, ATP luminescence |  | 1 µM, 5 days | viability | 50.5%
CN(C)CCNC(=O)c1ccc(-c2nc3ccc4[nH]ncc4c3c3c2CCCC3)s1 | K562 | cell growth or viability, resazurin |  | 72 h | GI50 | 0.805 µM
O=C(NO)c1ccc(CC(=O)N(CCO)c2ccccc2)cc1 | OCI-Ly1 | cell growth or viability, ATP luminescence |  | 0.5 µM, 5 days | viability | 93.8%
Cc1ccc2[nH]nc(-c3nnc(Nc4ccc([N+](=O)[O-])cc4)s3)c2c1 | Staphylococcus epidermidis | microbial growth | ATCC12228 |  | MIC | 135 µg/mL (≈ 382 µM)
CCCCCCCCCCCCCCCCCCOc1cccc(CC(=O)OCCC[N+](C)(C)C)c1 | HOP-92 | cell growth or viability, SRB |  | 10 µM | inhibition | 22.4%
Cc1ccc2[nH]nc(-c3nnc(Nc4ccc(Cl)c(Br)c4)s3)c2c1 | Staphylococcus epidermidis | microbial growth | ATCC12228 |  | MIC | 235 µg/mL (≈ 558 µM)
CC(=O)NC[C@H]1CN(c2ccc(N3CCOCC3)c(F)c2)C(=O)O1 | Staphylococcus epidermidis | microbial growth | MRSE | clinical isolate | MIC90 | 2 µg/mL (≈ 5.93 µM)
O=C(NCCCN1CCOCC1)c1ccc(-c2nc3ccc4[nH]ncc4c3c3c2CCCC3)cc1 | K562 | cell growth or viability, resazurin |  | 72 h | GI50 | > 10 µM
Cc1ccc2[nH]nc(-c3nnc(Nc4ccc(F)cc4)s3)c2c1 | Staphylococcus epidermidis | microbial growth | ATCC12228 |  | MIC | 123 µg/mL (≈ 377 µM)
CCCCCCCCCCCCCCCCCCOc1ccc(CC(=O)OCCC[N+](C)(C)C)cc1 | HOP-92 | cell growth or viability, SRB |  | 10 µM | inhibition | 22.1%
CN(C)CCN(C)C(=O)c1ccc(-c2nc3ccc4[nH]ncc4c3c3c2CC(F)(F)CC3)cc1 | K562 | cell growth or viability, resazurin |  | 72 h | GI50 | 6.7 µM
CCCCCCCCCCCCCCCCCCOc1ccc(CC(=O)OCC[N+](CC)(CC)CC)cc1 | HOP-92 | cell growth or viability, SRB |  | 10 µM | inhibition | 13.3%
Cc1n[nH]c2ccc3nc(-c4ccc(C(=O)NCCN(C)C)cc4)c4c(c3c12)CCCCC4 | K562 | cell growth or viability, resazurin |  | 72 h | GI50 | 2.9 µM
